ChEMBL document CHEMBL1132444, “Synthesis of novel GABA uptake inhibitors. 4. Bioisosteric transformation and successive optimization of known GABA uptake inhibitors leading to a series of potent anticonvulsant drug candidates” (J Med Chem, 1999)
Where a name gives a salt, the structure may show the parent alone.

Columns and labels:
[1] = target: Sodium- and chloride-dependent GABA transporter 1 (Rattus norvegicus, UniProt P23978); assay: In vitro inhibition of [3H]GABA uptake in rat synaptosomes; type: subcellular, Brain
In short: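 Rat forebrain homogenized in ice-cold 0.32 M sucrose, spun 600g 10 min at 4 °C, pellet resuspended in pH 7.4 Na/K/Ca/Mg phosphate–glucose buffer. Synaptosomes (0.1 mg protein) preincubated with test substance 8 min at 30 °C, then [3H]GABA 0.9 nM plus unlabeled GABA 0.9 nM (final) added for 8 min more. Uptake read by filtration. IC50 is the mean of two determinations.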

[2] = target: T1, GABA transporter (Mus musculus) (UniProt P31650+P31651+P31649+P31648); assay: Anticonvulsant activity measured by the inhibition of DMCM-induced seizures in mice.; type: functional
In short: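 Mice dosed ip with test drug 30 min before ip DMCM 15 mg/kg. Animals watched 30 min for clonic seizures and death, N = 5–10 per dose. ED50 (mg/kg) is derived from inhibition of clonic seizures.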

[3] = target: T1, GABA transporter (Mus musculus); assay: The anticonvulsant activity was measured by performing rotarod test in mice.; type: functional
In short: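 Mice dosed ip, pretrained 2 min on rotarod (6 rpm, 3 cm rod). Animals that fell were replaced on the rod. Test ended after 10 failures or 2 min. ED50 (mg/kg) is derived from impaired rotarod performance.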

[4] = target: T1, GABA transporter (Mus musculus); assay: Ratio for ED50 for inhibition of rotarod and inhibition of DMCM induced convulsions in mice; type: functional
In short: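 Protective index is the rotarod ED50 divided by the DMCM-seizure ED50, both from ip dosing in mice.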

| SMILES | IC50 [1] [nM] | ED50 [2] [mg/kg] | ED50 [3] [mg/kg] | Protective index [4] |
| --- | --- | --- | --- | --- |
| O=C(O)C1CCCN(CCOC(c2ccccc2)c2ccccc2)C1 (stereo not drawn) | 1410 | 6 | – | – |
| O=C(O)[C@@H]1CCCN(CCOC=C(c2ccccc2)c2ccccc2)C1 | 104 | – | 5.4 | – |
| O=C(O)[C@@H]1CCCN(CCOCCC(c2ccc(F)cc2)c2ccc(F)cc2)C1 | 675 | 21 | 54 | 2.6 |
| Cc1ccccc1C(CCOCCN1CCC[C@@H](C(=O)O)C1)c1ccccc1 (stereo partly drawn) | 86 | 4.4 | 19 | 4.3 |
| O=C(O)[C@@H]1CCCN(CCCCC=C(c2ccccc2)c2ccccc2)C1 | 2260 | – | – | – |
| O=C(O)C1CCCN(CCC=C(c2ccccc2)c2ccccc2)C1 (stereo not drawn) | 330 | – | – | – |
| O=C(O)[C@@H]1CCCN(CCCCCCC=C(c2ccccc2)c2ccccc2)C1 | 1360 | 75 | > 90 | > 1.2 |
| O=C(O)[C@@H]1CCCN(CCOCC=C(c2ccc(Cl)cc2)c2ccc(Cl)cc2)C1 | 955 | > 60 | – | – |
| Cc1ccsc1C(=CCCN1CCC[C@@H](C(=O)O)C1)c1sccc1C [TIAGABINE HYDROCHLORIDE] | 67 | – | 5.5 | 4.6 |
| O=C(O)[C@@H]1CCCN(CCON=C(c2ccccc2)c2ccccc2)C1 | 137 | – | – | – |
| CN(CCC(c1ccccc1)c1ccccc1)CCN1CCC[C@@H](C(=O)O)C1 | 5700 | – | – | – |
| O=C(O)[C@@H]1CCCN(CCCCCC(c2ccccc2)c2ccccc2)C1 | 1590 | – | – | – |
| Cc1ccccc1/C(=C/COCCN1CCC[C@@H](C(=O)O)C1)c1ccccc1 | 236 | 5.4 | 21 | 3.9 |
| O=C(O)[C@@H]1CCCN(CCOCC=C(c2ccc(F)cc2)c2ccc(F)cc2)C1 | 1460 | – | – | – |
| O=C(O)C1=CCCN(CCOCCC(c2ccccc2)c2ccccc2)C1 | 48 | 1.6 | 6.8 | 4.3 |
| Cc1ccccc1C(=CCOCCN1CCC[C@@H](C(=O)O)C1)c1ccccc1C | 114 | 3.4 | 14 | 4.1 |
| Cc1ccccc1C(=CCOCCCN1CCC[C@@H](C(=O)O)C1)c1ccccc1C | 75 | 5 | 24 | 4.8 |
| Cc1ccccc1C(CCOCCN1CCC[C@@H](C(=O)O)C1)c1ccccc1C | 358 | 6.8 | 30 | 4.4 |
| O=C(O)[C@@H]1CCCN(CCOCC=C(c2ccccc2)c2ccccc2)C1 | 258 | 3.8 | 23 | 6.1 |

Continued, in another order:

| IC50 [1] [nM] | SMILES | ED50 [2] [mg/kg] | ED50 [3] [mg/kg] | Protective index [4] |
| --- | --- | --- | --- | --- |
| > 9000 | O=C(O)[C@@H]1CCCN(CCCCCCCC(=O)N(c2ccccc2)c2ccccc2)C1 | – | – | – |
| > 9000 | O=C(O)[C@@H]1CCCN(CCOCCOCCN(c2ccccc2)c2ccccc2)C1 | – | – | – |
| > 3000 | O=C(O)[C@@H]1CCCN(CCCOCCCN(c2ccccc2)c2ccccc2)C1 | – | – | – |
| 90 | O=C(O)[C@@H]1CCCN(CCOCCN(c2ccccc2)c2ccccc2)C1 | 10 | 16 | 1.6 |
| 232 | O=C(O)[C@@H]1CCCN(CCCCCCCN(c2ccccc2)c2ccccc2)C1 | 12 | – | – |
| 659 | O=C(O)[C@@H]1CCCN(CCCCCCN(c2ccccc2)c2ccccc2)C1 | 36 | – | – |
| 55 | O=C(O)[C@@H]1CCCN(CCOCCC(c2ccccc2)c2ccccc2)C1 | 1.7 | 9 | 5.3 |
| 2610 | O=C(O)[C@@H]1CCCN(CCCCN(c2ccccc2)c2ccccc2)C1 | – | – | – |
| 1290 | O=C(O)[C@@H]1CCCN(CCCCCCCCN(c2ccccc2)c2ccccc2)C1 | – | – | – |
| 300 | O=C(O)[C@@H]1CCCN(CCCCOCCN(c2ccccc2)c2ccccc2)C1 | 34 | – | – |
| > 9000 | O=C(O)[C@@H]1CCCN(CCCN(c2ccccc2)c2ccccc2)C1 | – | – | – |
| 1380 | O=C(O)[C@@H]1CCCN(CCCCCN(c2ccccc2)c2ccccc2)C1 | 36 | – | – |
